The values below come from ChEMBL document CHEMBL3120113, “New 1-arylindoles based serotonin 5-HT7 antagonists. Synthesis and binding evaluation studies” (Eur J Med Chem, 2014).

The Ki is the equilibrium dissociation constant of an inhibitor or competing ligand from its target. Read a high Ki as a looser hold on the target. As usually defined, the inhibition is the relative decrease from the control value, in per cent. Higher therefore signals a strong effect.

Structures are written as SMILES.

In assay [1] the target is T1, 5-hydroxytryptamine receptor 1A (Rattus norvegicus, UniProt P19327).
T1 sequence (P19327 whole entry): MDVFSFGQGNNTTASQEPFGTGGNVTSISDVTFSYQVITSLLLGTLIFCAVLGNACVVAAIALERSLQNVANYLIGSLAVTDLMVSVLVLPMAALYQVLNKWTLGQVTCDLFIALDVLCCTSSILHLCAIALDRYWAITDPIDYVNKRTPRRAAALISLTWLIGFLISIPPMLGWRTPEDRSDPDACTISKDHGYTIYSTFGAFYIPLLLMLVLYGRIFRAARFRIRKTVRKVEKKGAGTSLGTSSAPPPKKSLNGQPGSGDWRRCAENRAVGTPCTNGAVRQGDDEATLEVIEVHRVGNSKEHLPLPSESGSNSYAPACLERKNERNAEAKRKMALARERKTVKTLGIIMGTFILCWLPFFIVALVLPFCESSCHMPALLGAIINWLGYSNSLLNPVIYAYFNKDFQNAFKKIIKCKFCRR
The assay is described as follows: Displacement of [3H]-8-OH-DPAT from 5HT1A receptor in rat hippocampus homogenates after 15 mins by scintillation counting. It is filed as tissue-based. The essentials:
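Rat hippocampal membranes were prepared in 50 mM Tris–HCl pH 7.4 (35,000 g spins, 10 min at 37 °C between). Resuspended in Tris–HCl with 4 mM MgCl2, 10 mM pargyline and 0.1% ascorbate. 1 nM [3H]-8-OH-DPAT, 15 min at 37 °C, GF/B filtration. 10 μM 5-HT defined nonspecific binding. Triplicates at 7–8 concentrations (10⁻¹¹–10⁻⁴ M).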
On the technique in general: In a radioligand displacement assay an active substance lowers the binding of a labelled ligand.

Assay [2] addresses T2, 5-hydroxytryptamine receptor 7 (Homo sapiens, UniProt P34969). The experiment in a line: Displacement of [3H]-5-CT from cloned human 5HT7B receptor expressed in HEK293 cells after 1 hr by scintillation counting. It counts as cell-based. The essentials:
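HEK293 membranes stably expressing human 5-HT7b receptor, homogenized and spun twice at 35,000 g with 15 min at 37 °C between. Assay buffer was 50 mM Tris–HCl with 4 mM MgCl2, […] and 0.1% ascorbate. 0.6 nM [3H]-5-CT, 1 h at 37 °C, then filtration. 10 μM 5-HT defined nonspecific binding. Triplicates at 7–8 concentrations (10⁻¹¹–10⁻⁴ M).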

The target of assay [3] is 5-hydroxytryptamine receptor 2A (Homo sapiens) (UniProt P28223). The assay is described as follows: Binding affinity to 5HT2A receptor (unknown origin) at 10 nM.
5-hydroxytryptamine receptor 2A (Homo sapiens), sequence (P28223 whole entry): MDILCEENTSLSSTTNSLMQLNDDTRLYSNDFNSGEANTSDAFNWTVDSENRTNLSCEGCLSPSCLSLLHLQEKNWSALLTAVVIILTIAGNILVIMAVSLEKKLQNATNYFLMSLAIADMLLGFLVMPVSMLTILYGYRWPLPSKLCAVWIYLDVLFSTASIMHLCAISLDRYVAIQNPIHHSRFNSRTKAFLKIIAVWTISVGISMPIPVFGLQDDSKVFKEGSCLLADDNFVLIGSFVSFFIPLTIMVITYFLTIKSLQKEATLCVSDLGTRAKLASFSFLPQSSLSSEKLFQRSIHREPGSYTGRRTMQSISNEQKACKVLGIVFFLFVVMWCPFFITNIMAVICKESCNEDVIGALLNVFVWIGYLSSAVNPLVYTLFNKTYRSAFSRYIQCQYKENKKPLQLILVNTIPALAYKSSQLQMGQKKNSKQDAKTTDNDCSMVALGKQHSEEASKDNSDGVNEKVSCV
Assay [4] shares this target. The experiment in a line: Binding affinity to 5HT2A receptor (unknown origin) at 1 uM.
Assay [5] in a line: Selectivity ratio of Ki for human 5HT7B receptor to Ki for 5HT1A receptor in rat hippocampus homogenates. It counts as tissue-based. The method in brief:
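Ratio of Ki values from two radioligand displacement assays. 5-HT1A: rat hippocampal membranes, 1 nM [3H]-8-OH-DPAT, 15 min at 37 °C, filtration. 5-HT7b: membranes from HEK293 cells stably expressing the human receptor, 0.6 nM [3H]-5-CT, 1 h at 37 °C. Both used Tris-HCl buffer with MgCl2, pargyline and ascorbate, and 10 μM 5-HT for nonspecific binding. Compounds were tested in triplicate at 7–8 concentrations (10⁻¹¹–10⁻⁴ M). Ki was derived by Cheng–Prusoff from three experiments.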

The target in assay [6] is T3, 5-hydroxytryptamine receptor 1A (Homo sapiens, UniProt P08908).
T3 sequence (P08908 whole entry): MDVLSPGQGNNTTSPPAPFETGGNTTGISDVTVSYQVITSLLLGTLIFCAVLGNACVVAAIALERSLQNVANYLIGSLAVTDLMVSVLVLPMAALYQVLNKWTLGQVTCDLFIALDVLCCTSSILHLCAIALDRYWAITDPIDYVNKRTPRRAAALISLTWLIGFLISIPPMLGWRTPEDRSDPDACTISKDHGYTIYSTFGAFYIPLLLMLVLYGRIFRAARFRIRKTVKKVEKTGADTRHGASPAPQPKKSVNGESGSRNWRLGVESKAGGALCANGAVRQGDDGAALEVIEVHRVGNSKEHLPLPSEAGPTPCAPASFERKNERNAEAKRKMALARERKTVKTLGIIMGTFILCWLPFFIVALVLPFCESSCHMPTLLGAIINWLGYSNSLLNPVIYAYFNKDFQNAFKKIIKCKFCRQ
The experiment in a line: Binding affinity to 5HT1A receptor (unknown origin).

Assay [7] has as its target T2, 5-hydroxytryptamine receptor 7. The experiment in a line: Binding affinity to 5HT7 receptor (unknown origin).

T2 sequence (P34969 whole entry): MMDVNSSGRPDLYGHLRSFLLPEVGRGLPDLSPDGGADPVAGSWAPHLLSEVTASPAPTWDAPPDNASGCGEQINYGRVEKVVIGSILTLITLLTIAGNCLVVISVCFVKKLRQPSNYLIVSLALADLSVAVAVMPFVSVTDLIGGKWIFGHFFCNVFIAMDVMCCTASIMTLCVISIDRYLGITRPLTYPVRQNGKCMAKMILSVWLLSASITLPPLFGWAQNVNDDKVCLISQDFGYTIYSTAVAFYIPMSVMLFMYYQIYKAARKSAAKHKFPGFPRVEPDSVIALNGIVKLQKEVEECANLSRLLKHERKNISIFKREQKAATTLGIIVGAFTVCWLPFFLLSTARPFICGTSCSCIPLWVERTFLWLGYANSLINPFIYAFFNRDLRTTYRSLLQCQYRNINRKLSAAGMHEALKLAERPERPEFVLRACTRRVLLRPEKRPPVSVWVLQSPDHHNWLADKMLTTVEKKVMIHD

`Cc1ccc(-n2cc(CN3CCN(c4ccccc4)CC3)c3ccccc32)cc1`: the Ki in assay [1] worked out at 0.332 µM.

Consider `c1ccc(N2CCN(Cc3cn(-c4ccc5ccccc5c4)c4ccccc34)CC2)cc1`, for which the affinity in assay [1] corresponds to a Ki of 1.95 µM.

Take `COc1ccccc1N1CCN(Cc2cn(-c3ccccc3)c3ccccc23)CC1`: the Ki in assay [1] was 0.01 µM.

In turn, `Cc1ccccc1-n1cc(CN2CC=C(c3ccccc3)CC2)c2ccccc21` came in with a Ki in assay [1] of 0.178 µM.

As to `Cc1ccccc1-n1cc(CCN(C)C)c2ccccc21`, the Ki in assay [2] was found to be 0.283 µM; in assay [1], 0.059 µM.

On to `COc1ccccc1N1CCN(Cc2cn(-c3ccccn3)c3ccccc23)CC1`, for which affinity in assay [1] was put at a Ki of 0.055 µM.

The molecule `Oc1ccccc1N1CCN(Cc2cn(-c3ccccc3)c3ccccc23)CC1` registered a Ki in assay [1] of 0.017 µM.

`Cc1cccc(-n2cc(CN3CCN(c4ccccc4)CC3)c3ccccc32)c1C` came in with a Ki in assay [1] of 0.324 µM.

For `COc1ccccc1N1CCN(Cc2cn(-c3ccccc3C)c3ccccc23)CC1`, the affinity in assay [1], expressed as Ki, was 0.015 µM.

As for `Cc1cccc(-n2cc(CN3CCN(c4ccccc4)CC3)c3ccccc32)c1`, in assay [1], affinity was put at a Ki of 0.09 µM.

With `CC(C)c1ccccc1-n1cc(CN2CCN(c3ccccc3)CC2)c2ccccc21`, the Ki in assay [1] came to 0.118 µM.

For the molecule `CCc1ccccc1-n1cc(CN2CCN(c3ccccc3)CC2)c2ccccc21`, in assay [1], the Ki is 0.134 µM.

Take `COc1ccccc1N1CCN(Cc2cn(-c3cccc(C)c3C)c3ccccc23)CC1`: the inhibition in assay [3] and in assay [4] was 0% each time. This molecule also yielded a Ki in assay [1] of 0.017 µM.

In the case of `c1ccc(N2CCN(Cc3cn(-c4cccc5ccccc45)c4ccccc34)CC2)cc1`, affinity in assay [1] was put at a Ki of 0.545 µM.

As for `COc1ccccc1-n1cc(CN2CCN(c3ccccc3)CC2)c2ccccc21`, the Ki in assay [1] came out at 0.086 µM.

In assay [1], `c1ccc(N2CCN(Cc3cn(-c4ccccc4)c4ccccc34)CC2)cc1` came in with a Ki of 0.216 µM.

As to `Cc1ccccc1-n1cc(CN2CCN(c3ccccc3)CC2)c2ccccc21`, the Ki in assay [1] came to 0.095 µM.

The molecule `N#Cc1ccccc1-n1cc(CN2CCN(c3ccccc3)CC2)c2ccccc21` displayed an inhibition constant (Ki) in assay [1] of 0.036 µM.

Take `c1ccc(N2CCN(Cc3cn(-c4cccnc4)c4ccccc34)CC2)cc1`: the Ki in assay [1] was 0.19 µM.

As for `Cc1ccccc1-n1cc(CN2CCN(C)CC2)c2ccccc21`, the Ki in assay [1] was 2.91 µM.

Take `CN(C)CCc1cn(-c2ccccc2)c2ccccc12`: the Ki was 1.2 µM in assay [2] and 0.062 µM in assay [1]. Moreover, the Ratio Ki in assay [5] amounted to 19.

On to `COc1ccccc1N1CCN(Cc2ccn(-c3ccccc3C)c2)CC1`, for which the values for the Ki in assay [6] and in assay [7] were 0.041 µM and 0.021 µM, respectively.

Molecule `FC(F)(F)c1ccccc1-n1cc(CN2CCN(c3ccccc3)CC2)c2ccccc21` yielded a Ki in assay [1] of 0.081 µM.

`CN(C)CCc1cn(-c2cccc3ccccc23)c2ccccc12`: the results for the Ki in assay [2] and in assay [1] were 0.649 µM and 0.144 µM, respectively.

For the molecule `c1ccc(-c2ccc(-n3cc(CN4CCN(c5ccccc5)CC4)c4ccccc43)cc2)cc1`, in assay [1], the Ki was determined as 49 µM.

Turning to `COc1ccccc1N1CCN(Cc2cn(-c3cccc4ccccc34)c3ccccc23)CC1`, the inhibition in assay [3] worked out at 6%; in assay [4], 10%. This molecule also gave a Ki in assay [1] of 0.07 µM.

Turning to `COc1ccccc1N1CCN(Cc2cn(-c3ccccc3C(C)C)c3ccccc23)CC1`, in assay [1], the Ki was found to be 0.058 µM.

Regarding `Cc1cccc(-n2cc(CCN(C)C)c3ccccc32)c1C`, the Ki in assay [2] worked out at 0.317 µM; in assay [1], 0.076 µM.

`Oc1ccccc1N1CCN(Cc2cn(-c3cccc4ccccc34)c3ccccc23)CC1`: in assay [1], the affinity, expressed as Ki, was 0.057 µM.

Molecule `c1ccc(N2CCN(Cc3cn(-c4ccccn4)c4ccccc34)CC2)cc1` displayed a Ki in assay [1] of 0.095 µM.
